{"source": "ChEMBL document CHEMBL1129626", "about": "“Cyclic HIV protease inhibitors: synthesis, conformational analysis, P2/P2' structure-activity relationship, and molecular recognition of cyclic ureas” (J Med Chem, 1996)", "key": {"[1]": {"experiment": "Bioavailability as maximal plasma concentration in dogs", "assay_type": "ADME, organism-based, Canis lupus familiaris", "settings": "dog", "how_it_was_run": "(§1)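 Dogs received an oral dose of 10 mg/kg. Cmax is the observed peak plasma concentration after the oral dose. Oral bioavailability is the dose-normalized ratio AUC(po)/AUC, with the plasma concentration–time area taken from zero to infinity.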"}, "[2]": {"experiment": "(§2) Bioavailability as maximal plasma concentration in rats", "assay_type": "ADME, organism-based", "settings": "rat", "how_it_was_run": "(§3)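 Rats (n = 4/group) were given an oral dose of 10 mg/kg in a propylene glycol / poly(ethylene glycol) 400 / water formulation. Cmax is the observed peak plasma concentration after the oral dose. F% is AUC(po)/AUC, with AUC taken from time zero to infinity and normalized for dose.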"}, "[3]": {"experiment": "Bioavailability in dog", "assay_type": "ADME, organism-based, Canis lupus familiaris", "settings": "in vivo", "how_it_was_run": "as §1"}, "[4]": {"experiment": "Bioavailability in rat", "assay_type": "ADME, organism-based", "settings": "in vivo", "how_it_was_run": "as §3"}, "[5]": {"test_system": "Human immunodeficiency virus 1", "experiment": "Inhibition of viral infection in HIV-1 (RF)-infected MT-2 cells with an oligonucleotide-based sandwich hybridization assay.", "assay_type": "functional, MT2", "how_it_was_run": "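Uninfected MT-2 cells were preincubated for 30 min with serial dilutions of compound, then infected with HIV-1 RF and cultured for 3 days at 37 °C, 5% CO2. Lysates were assayed for viral RNA by microtiter oligonucleotide sandwich hybridization.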"}, "[6]": {"target": "Human immunodeficiency virus type 1 protease (Human immunodeficiency virus 1, UniProt Q72874)", "experiment": "Inhibitory activity against HIV-1 protease", "how_it_was_run": "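HIV-1 protease Ki from cleavage of a fluorescent peptide substrate, products resolved by HPLC. Inhibitor was tested at four concentrations spanning 0.1–10 000 nM, the range chosen per inhibitor.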"}, "[7]": {"experiment": "as §2", "assay_type": "ADME, organism-based", "settings": "rat", "how_it_was_run": "as §3", "remark": "listed apart in the source"}, "[8]": {"settings": "Human immunodeficiency virus 1, MT2"}}, "data": [{"smiles": "O=C1N(Cc2cccc(O)c2)[C@H](Cc2ccccc2)[C@H](O)[C@@H](O)[C@@H](Cc2ccccc2)N1Cc1cccc(O)c1", "values": [{"measurement": "Cmax", "setting": "[1]", "result": 2000, "unit": "nM"}, {"measurement": "Cmax", "setting": "[2]", "result": 810, "unit": "nM"}, {"measurement": "bioavailability", "setting": "[3]", "result": 16, "unit": "%"}, {"measurement": "bioavailability", "setting": "[4]", "result": 30, "unit": "%"}, {"measurement": "IC90", "setting": "[5]; [8]", "result": 0.054, "unit": "µM"}, {"measurement": "Ki", "setting": "[6]", "result": 0.00012, "unit": "µM"}]}, {"smiles": "C=CCN1C(=O)N(CC=C)[C@H](Cc2ccccc2)[C@H](O)[C@@H](O)[C@H]1Cc1ccccc1", "values": [{"measurement": "Cmax", "setting": "[2]", "result": 2700, "unit": "nM"}, {"measurement": "bioavailability", "setting": "[4]", "result": 49, "unit": "%"}, {"measurement": "IC90", "setting": "[5]; [8]", "result": 4.7, "unit": "µM"}, {"measurement": "Ki", "setting": "[6]", "result": 0.0052, "unit": "µM"}]}, {"smiles": "O=C1N(Cc2ccc(O)cc2)[C@H](Cc2ccccc2)[C@H](O)[C@@H](O)[C@@H](Cc2ccccc2)N1Cc1ccc(O)cc1", "values": [{"measurement": "Cmax", "setting": "[2]", "result": 390, "unit": "nM"}, {"measurement": "bioavailability", "setting": "[4]", "result": 22, "unit": "%"}, {"measurement": "IC90", "setting": "[5]; [8]", "result": 0.032, "unit": "µM"}, {"measurement": "Ki", "setting": "[6]", "result": 0.00012, "unit": "µM"}]}, {"smiles": "O=C1N(Cc2cccc(O)c2)[C@H](Cc2ccccc2)[C@H](O)[C@@H](O)[C@@H](Cc2ccccc2)N1Cc1ccc2ccccc2c1", "values": [{"measurement": "Cmax", "setting": "[1]", "result": 2700, "unit": "nM"}, {"measurement": "Cmax", "setting": "[2]", "result": 960, "unit": "nM"}, {"measurement": "Cmax", "setting": "[7]", "result": 960, "unit": "nM"}, {"measurement": "IC90", "setting": "[5]; [8]", "result": 0.145, "unit": "µM"}, {"measurement": "Ki", "setting": "[6]", "result": 0.00033, "unit": "µM"}]}, {"smiles": "O=C1N(CC2CC2)[C@H](Cc2ccccc2)[C@H](O)[C@@H](O)[C@@H](Cc2ccccc2)N1CC1CC1", "values": [{"measurement": "Cmax", "setting": "[1]", "result": 9200, "unit": "nM"}, {"measurement": "Cmax", "setting": "[2]", "result": 4300, "unit": "nM"}, {"measurement": "bioavailability", "setting": "[3]", "result": 48, "unit": "%"}, {"measurement": "bioavailability", "setting": "[4]", "result": 100, "unit": "%"}, {"measurement": "IC90", "setting": "[5]; [8]", "result": 1.8, "unit": "µM"}]}, {"smiles": "O=C1N(Cc2ccc(CO)cc2)[C@H](Cc2ccccc2)[C@H](O)[C@@H](O)[C@@H](Cc2ccccc2)N1Cc1ccc(CO)cc1", "note": "[DMP-323]", "values": [{"measurement": "Cmax", "setting": "[1]", "result": 2800, "unit": "nM"}, {"measurement": "Cmax", "setting": "[2]", "result": 780, "unit": "nM"}, {"measurement": "bioavailability", "setting": "[3]", "result": 37, "unit": "%"}, {"measurement": "bioavailability", "setting": "[4]", "result": 27, "unit": "%"}, {"measurement": "IC90", "setting": "[5]", "result": 0.057, "unit": "µM"}]}]}
